Measured values: ChEMBL document CHEMBL3632558, “Synthesis, antimycobacterial and antibacterial activity of l-[(1R,2S)-2-fluorocyclopropyl]naphthyridone derivatives containing an oxime-functionalized pyrrolidine moiety” (2015)
In brackets after ≈: the same amount, converted by molar mass.

Columns and labels:
Type in all cases: functional
[1] = tested on: Enterococcus faecium; assay: Antibacterial activity against Enterococcus faecium 14-2 after 18 to 24 hrs
How it was run: (§1)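 MIC by standard NCCLS reference procedure (M100-S11); lowest concentration of compound inhibiting visible bacterial growth after incubation at 35 °C for 18–24 h, read as complete inhibition of growth. Ciprofloxacin, levofloxacin and moxifloxacin run alongside as reference agents.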

[2] = tested on: Staphylococcus aureus; assay: Antibacterial activity against Staphylococcus aureus CMCC 26003 after 18 to 24 hrs; how it was run: as §1
[3] = tested on: Escherichia coli; assay: Antibacterial activity against ESBL-positive Escherichia coli 14-2 after 18 to 24 hrs; how it was run: as §1
[4] = tested on: Staphylococcus epidermidis; assay: Antibacterial activity against methicillin-resistant Staphylococcus epidermidis 14-22 after 18 to 24 hrs
[5] = tested on: Pseudomonas aeruginosa; assay: Antibacterial activity against Pseudomonas aeruginosa 14-16 after 18 to 24 hrs; how it was run: as §1
[6] = tested on: Klebsiella pneumoniae; assay: Antibacterial activity against ESBL-positive Klebsiella pneumoniae 14-18 after 18 to 24 hrs; how it was run: as §1
[7] = tested on: Staphylococcus epidermidis; assay: Antibacterial activity against methicillin-resistant Staphylococcus epidermidis 14-37 after 18 to 24 hrs
[8] = tested on: Enterococcus faecalis; assay: Antibacterial activity against Enterococcus faecalis 14-1 after 18 to 24 hrs; how it was run: as §1
[9] = tested on: Staphylococcus aureus; assay: Antibacterial activity against methicillin-resistant Staphylococcus aureus 14-4 after 18 to 24 hrs
[10] = tested on: Enterococcus faecium; assay: Antibacterial activity against Enterococcus faecium 14-6 after 18 to 24 hrs; how it was run: as §1
[11] = tested on: Escherichia coli; assay: Antibacterial activity against ESBL-positive Escherichia coli 14-1 after 18 to 24 hrs; how it was run: as §1
[12] = tested on: Klebsiella pneumoniae; assay: Antibacterial activity against ESBL-positive Klebsiella pneumoniae 14-17 after 18 to 24 hrs; how it was run: as §1
[13] = tested on: Escherichia coli; assay: Antibacterial activity against Escherichia coli 14-1 after 18 to 24 hrs; how it was run: as §1
[14] = tested on: Staphylococcus aureus; assay: Antibacterial activity against methicillin-sensitive Staphylococcus aureus 14-3 after 18 to 24 hrs; how it was run: as §1
[15] = tested on: Klebsiella pneumoniae; assay: Antibacterial activity against Klebsiella pneumoniae 14-2 after 18 to 24 hrs; how it was run: as §1
[16] = tested on: Pseudomonas aeruginosa; assay: Antibacterial activity against Pseudomonas aeruginosa 14-15 after 18 to 24 hrs; how it was run: as §1
[17] = tested on: Staphylococcus aureus; assay: Antibacterial activity against methicillin-sensitive Staphylococcus aureus 14-2 after 18 to 24 hrs; how it was run: as §1
[18] = tested on: Mycobacterium tuberculosis; assay: Antimycobacterial activity against Mycobacterium tuberculosis H37Rv ATCC 27294 by alamar blue assay
How it was run: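 Microplate Alamar Blue Assay; MIC is the lowest concentration giving ≥90% reduction in fluorescence relative to the mean of replicate bacterium-only controls. MDR strain 6133 is resistant to isoniazid and rifampicin.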

[19] = tested on: Klebsiella pneumoniae; assay: Antibacterial activity against Klebsiella pneumoniae 14-3 after 18 to 24 hrs; how it was run: as §1
[20] = tested on: Staphylococcus epidermidis; assay: Antibacterial activity against methicillin-sensitive Staphylococcus epidermidis 14-2 after 18 to 24 hrs; how it was run: as §1
[21] = tested on: Staphylococcus aureus; assay: Antibacterial activity against methicillin-sensitive Staphylococcus aureus 14-4 after 18 to 24 hrs; how it was run: as §1
[22] = tested on: Enterococcus faecalis; assay: Antibacterial activity against Enterococcus faecalis 14-2 after 18 to 24 hrs; how it was run: as §1
[23] = tested on: Enterococcus faecium; assay: Antibacterial activity against Enterococcus faecium 14-1 after 18 to 24 hrs; how it was run: as §1
[24] = tested on: Klebsiella pneumoniae; assay: Antibacterial activity against Klebsiella pneumoniae 14-4 after 18 to 24 hrs; how it was run: as §1
[25] = tested on: Streptococcus pneumoniae; assay: Antibacterial activity against Streptococcus pneumoniae ATCC 19615 after 18 to 24 hrs; how it was run: as §1
[26] = tested on: Staphylococcus aureus; assay: Antibacterial activity against methicillin-resistant Staphylococcus aureus 14-5 after 18 to 24 hrs
[27] = tested on: Pseudomonas aeruginosa; assay: Antibacterial activity against Pseudomonas aeruginosa 14-19 after 18 to 24 hrs; how it was run: as §1
[28] = tested on: Escherichia coli; assay: Antibacterial activity against Escherichia coli 14-2 after 18 to 24 hrs; how it was run: as §1
[29] = tested on: Escherichia coli; assay: Antibacterial activity against Escherichia coli ATCC 25922 after 18 to 24 hrs; how it was run: as §1
[30] = tested on: Pseudomonas aeruginosa; assay: Antibacterial activity against Pseudomonas aeruginosa ATCC 27853 after 18 to 24 hrs; how it was run: as §1
[31] = tested on: Enterococcus faecium; assay: Antibacterial activity against Enterococcus faecium 14-5 after 18 to 24 hrs; how it was run: as §1
[32] = tested on: Pseudomonas aeruginosa; assay: Antibacterial activity against Pseudomonas aeruginosa 14-14 after 18 to 24 hrs; how it was run: as §1
[33] = tested on: Pseudomonas aeruginosa; assay: Antibacterial activity against Pseudomonas aeruginosa 14-9 after 18 to 24 hrs; how it was run: as §1
[34] = tested on: Staphylococcus epidermidis; assay: Antibacterial activity against methicillin-resistant Staphylococcus epidermidis 14-21 after 18 to 24 hrs
[35] = tested on: Staphylococcus epidermidis; assay: Antibacterial activity against methicillin-resistant Staphylococcus epidermidis 14-39 after 18 to 24 hrs
[36] = tested on: Klebsiella pneumoniae; assay: Antibacterial activity against Klebsiella pneumoniae 14-1 after 18 to 24 hrs; how it was run: as §1
[37] = tested on: Klebsiella pneumoniae; assay: Antibacterial activity against ESBL-positive Klebsiella pneumoniae 14-19 after 18 to 24 hrs; how it was run: as §1
[38] = tested on: Staphylococcus aureus; assay: Antibacterial activity against methicillin-sensitive Staphylococcus aureus 14-1 after 18 to 24 hrs; how it was run: as §1

Row | Compound | MIC [1] [µg/mL] | MIC [2] [µg/mL] | MIC [3] [µg/mL] | MIC [4] [µg/mL] | MIC [5] [µg/mL] | MIC [6] [µg/mL] | MIC [7] [µg/mL] | MIC [8] [µg/mL] | MIC [9] [µg/mL] | MIC [10] [µg/mL] | MIC [11] [µg/mL] | MIC [12] [µg/mL] | MIC [13] [µg/mL] | MIC [14] [µg/mL] | MIC [15] [µg/mL] | MIC [16] [µg/mL] | MIC [17] [µg/mL] | MIC90 [18] [µg/mL] | MIC [19] [µg/mL] | MIC [20] [µg/mL] | other results
1 | CC1(CN)CN(c2nc3c(cc2F)c(=O)c(C(=O)O)cn3[C@@H]2C[C@@H]2F)C/C1=N\OCc1ccccc1 (some centres not stated) | 4 (≈ 8.04 µM) | < 0.008 | > 128 | 4 (≈ 8.04 µM) | 32 (≈ 64.3 µM) | 32 (≈ 64.3 µM) | 16 (≈ 32.2 µM) | 32 (≈ 64.3 µM) | 8 (≈ 16.1 µM) | 8 (≈ 16.1 µM) | 8 (≈ 16.1 µM) | 16 (≈ 32.2 µM) | > 128 | < 0.008 | > 128 | 32 (≈ 64.3 µM) | < 0.008 | 0.514 (≈ 1.03 µM) | 128 (≈ 257 µM) | 16 (≈ 32.2 µM) | MIC [21]: < 0.008 µg/mL; MIC [22]: 0.25 µg/mL (≈ 0.503 µM); MIC [23]: 4 µg/mL (≈ 8.04 µM); MIC [24]: > 128 µg/mL; MIC [25]: < 0.008 µg/mL; MIC [26]: 4 µg/mL (≈ 8.04 µM); MIC [27]: 8 µg/mL (≈ 16.1 µM); MIC [28]: > 128 µg/mL; MIC [29]: 0.125 µg/mL (≈ 0.251 µM); MIC [30]: 8 µg/mL (≈ 16.1 µM); MIC [31]: 8 µg/mL (≈ 16.1 µM); MIC [32]: 32 µg/mL (≈ 64.3 µM); MIC [33]: 16 µg/mL (≈ 32.2 µM); MIC [34]: 4 µg/mL (≈ 8.04 µM); MIC [35]: 16 µg/mL (≈ 32.2 µM); MIC [36]: 128 µg/mL (≈ 257 µM); MIC [37]: 64 µg/mL (≈ 129 µM); MIC [38]: 2 µg/mL (≈ 4.02 µM)
2 | CO/N=C1\CN(c2nc3c(cc2F)c(=O)c(C(=O)O)cn3[C@@H]2C[C@@H]2F)CC1(C)N (some centres not stated) | > 128 | 0.25 (≈ 0.614 µM) | > 128 | 32 (≈ 78.6 µM) | 32 (≈ 78.6 µM) | 32 (≈ 78.6 µM) | 32 (≈ 78.6 µM) | 128 (≈ 314 µM) | 128 (≈ 314 µM) | > 128 | 32 (≈ 78.6 µM) | 16 (≈ 39.3 µM) | > 128 | 0.5 (≈ 1.23 µM) | > 128 | 32 (≈ 78.6 µM) | 0.5 (≈ 1.23 µM) | 0.392 (≈ 0.962 µM) | > 128 | > 128 | MIC [21]: 0.5 µg/mL (≈ 1.23 µM); MIC [22]: 2 µg/mL (≈ 4.91 µM); MIC [23]: > 128 µg/mL; MIC [24]: > 128 µg/mL; MIC [25]: 0.25 µg/mL (≈ 0.614 µM); MIC [26]: 128 µg/mL (≈ 314 µM); MIC [27]: 32 µg/mL (≈ 78.6 µM); MIC [28]: > 128 µg/mL; MIC [29]: 0.5 µg/mL (≈ 1.23 µM); MIC [30]: 8 µg/mL (≈ 19.6 µM); MIC [31]: > 128 µg/mL; MIC [32]: 32 µg/mL (≈ 78.6 µM); MIC [33]: 16 µg/mL (≈ 39.3 µM); MIC [34]: 128 µg/mL (≈ 314 µM); MIC [35]: 64 µg/mL (≈ 157 µM); MIC [36]: > 128 µg/mL; MIC [37]: > 128 µg/mL; MIC [38]: 16 µg/mL (≈ 39.3 µM)
3 | COc1cc(CO/N=C2\CN(c3nc4c(cc3F)c(=O)c(C(=O)O)cn4[C@@H]3C[C@@H]3F)CC2CN)cc(OC)c1 (some centres not stated) | 4 (≈ 7.36 µM) | < 0.008 | > 128 | 4 (≈ 7.36 µM) | 32 (≈ 58.9 µM) | 16 (≈ 29.4 µM) | 16 (≈ 29.4 µM) | 16 (≈ 29.4 µM) | 16 (≈ 29.4 µM) | 16 (≈ 29.4 µM) | 4 (≈ 7.36 µM) | 16 (≈ 29.4 µM) | > 128 | 0.015 (≈ 0.0276 µM) | > 128 | 32 (≈ 58.9 µM) | < 0.008 | 0.375 (≈ 0.69 µM) | 64 (≈ 118 µM) | 16 (≈ 29.4 µM) | MIC [21]: 0.015 µg/mL (≈ 0.0276 µM); MIC [22]: 1 µg/mL (≈ 1.84 µM); MIC [23]: 2 µg/mL (≈ 3.68 µM); MIC [24]: > 128 µg/mL; MIC [25]: 0.06 µg/mL (≈ 0.11 µM); MIC [26]: 8 µg/mL (≈ 14.7 µM); MIC [27]: 16 µg/mL (≈ 29.4 µM); MIC [28]: > 128 µg/mL; MIC [29]: 2 µg/mL (≈ 3.68 µM); MIC [30]: 8 µg/mL (≈ 14.7 µM); MIC [31]: 8 µg/mL (≈ 14.7 µM); MIC [32]: 32 µg/mL (≈ 58.9 µM); MIC [33]: 32 µg/mL (≈ 58.9 µM); MIC [34]: 4 µg/mL (≈ 7.36 µM); MIC [35]: 16 µg/mL (≈ 29.4 µM); MIC [36]: 128 µg/mL (≈ 235 µM); MIC [37]: 128 µg/mL (≈ 235 µM); MIC [38]: 4 µg/mL (≈ 7.36 µM)
4 | COc1ccc(CO/N=C2\CN(c3nc4c(cc3F)c(=O)c(C(=O)O)cn4[C@@H]3C[C@@H]3F)CC2CN)cc1 (some centres not stated) | 2 (≈ 3.89 µM) | < 0.008 | 64 (≈ 125 µM) | 4 (≈ 7.79 µM) | 8 (≈ 15.6 µM) | 8 (≈ 15.6 µM) | 16 (≈ 31.2 µM) | 32 (≈ 62.3 µM) | 16 (≈ 31.2 µM) | 8 (≈ 15.6 µM) | < 0.008 | 8 (≈ 15.6 µM) | 32 (≈ 62.3 µM) | 0.015 (≈ 0.0292 µM) | 128 (≈ 249 µM) | 16 (≈ 31.2 µM) | < 0.008 | 0.353 (≈ 0.687 µM) | 128 (≈ 249 µM) | 32 (≈ 62.3 µM) | MIC [21]: 0.03 µg/mL (≈ 0.0584 µM); MIC [22]: < 0.008 µg/mL; MIC [23]: 2 µg/mL (≈ 3.89 µM); MIC [24]: 128 µg/mL (≈ 249 µM); MIC [25]: 0.015 µg/mL (≈ 0.0292 µM); MIC [26]: 8 µg/mL (≈ 15.6 µM); MIC [27]: 16 µg/mL (≈ 31.2 µM); MIC [28]: 32 µg/mL (≈ 62.3 µM); MIC [29]: < 0.008 µg/mL; MIC [30]: 4 µg/mL (≈ 7.79 µM); MIC [31]: 8 µg/mL (≈ 15.6 µM); MIC [32]: 8 µg/mL (≈ 15.6 µM); MIC [33]: 8 µg/mL (≈ 15.6 µM); MIC [34]: 4 µg/mL (≈ 7.79 µM); MIC [35]: 8 µg/mL (≈ 15.6 µM); MIC [36]: 128 µg/mL (≈ 249 µM); MIC [37]: 128 µg/mL (≈ 249 µM); MIC [38]: 2 µg/mL (≈ 3.89 µM)
